Among the data in ChEMBL document CHEMBL3259544, “α-Ketoheterocycle inhibitors of fatty acid amide hydrolase: exploration of conformational constraints in the acyl side chain” (Bioorg Med Chem, 2014) are Ki, IC50 and Ratio IC50 values, retold here.

Some results are limits rather than exact numbers.

Test [1] addresses T1, Fatty-acid amide hydrolase 1 (Rattus norvegicus, UniProt P97612).
T1 sequence (P97612 whole entry): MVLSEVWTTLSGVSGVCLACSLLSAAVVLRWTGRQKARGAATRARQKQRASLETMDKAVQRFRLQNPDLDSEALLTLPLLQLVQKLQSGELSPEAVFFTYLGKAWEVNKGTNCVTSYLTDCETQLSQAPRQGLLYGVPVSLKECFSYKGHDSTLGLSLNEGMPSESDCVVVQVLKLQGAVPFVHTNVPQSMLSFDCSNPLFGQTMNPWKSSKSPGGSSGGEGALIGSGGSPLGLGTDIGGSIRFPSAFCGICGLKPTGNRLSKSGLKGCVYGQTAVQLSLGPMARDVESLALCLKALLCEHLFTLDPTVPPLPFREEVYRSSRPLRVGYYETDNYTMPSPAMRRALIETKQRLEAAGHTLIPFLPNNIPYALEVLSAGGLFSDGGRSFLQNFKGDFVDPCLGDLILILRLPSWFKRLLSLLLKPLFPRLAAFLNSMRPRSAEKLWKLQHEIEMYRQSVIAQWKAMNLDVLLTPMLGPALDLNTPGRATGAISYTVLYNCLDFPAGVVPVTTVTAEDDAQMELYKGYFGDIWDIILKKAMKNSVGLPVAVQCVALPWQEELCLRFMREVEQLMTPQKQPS
Description: Inhibition of rat recombinant FAAH expressed in Escherichia coli using [14C]oleamide as substrate assessed as oleic acid formation by Dixon plot analysis.

In test [2] the target is T2, Fatty-acid amide hydrolase 1 (Homo sapiens, UniProt O00519).
T2 sequence (O00519 whole entry): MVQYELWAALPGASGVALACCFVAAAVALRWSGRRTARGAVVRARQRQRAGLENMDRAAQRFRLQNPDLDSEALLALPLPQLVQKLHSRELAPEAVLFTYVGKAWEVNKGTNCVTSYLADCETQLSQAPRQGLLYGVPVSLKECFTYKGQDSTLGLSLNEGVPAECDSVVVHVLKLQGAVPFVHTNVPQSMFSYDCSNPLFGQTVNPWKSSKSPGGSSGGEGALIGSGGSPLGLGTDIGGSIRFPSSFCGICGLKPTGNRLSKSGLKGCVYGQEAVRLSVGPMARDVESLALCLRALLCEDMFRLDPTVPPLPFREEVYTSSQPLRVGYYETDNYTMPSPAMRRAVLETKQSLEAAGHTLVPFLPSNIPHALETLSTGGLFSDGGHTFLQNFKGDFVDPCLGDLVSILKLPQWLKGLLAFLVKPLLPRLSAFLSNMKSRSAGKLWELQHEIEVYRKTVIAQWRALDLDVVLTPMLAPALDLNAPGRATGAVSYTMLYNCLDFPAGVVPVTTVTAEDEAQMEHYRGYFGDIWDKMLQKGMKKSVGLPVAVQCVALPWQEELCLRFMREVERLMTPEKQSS
Description: Reversible inhibition of FAAH (unknown origin).

Test [3] concerns the target T3, Fatty-acid amide hydrolase 1 (Mus musculus, UniProt O08914).
T3 sequence (O08914 whole entry): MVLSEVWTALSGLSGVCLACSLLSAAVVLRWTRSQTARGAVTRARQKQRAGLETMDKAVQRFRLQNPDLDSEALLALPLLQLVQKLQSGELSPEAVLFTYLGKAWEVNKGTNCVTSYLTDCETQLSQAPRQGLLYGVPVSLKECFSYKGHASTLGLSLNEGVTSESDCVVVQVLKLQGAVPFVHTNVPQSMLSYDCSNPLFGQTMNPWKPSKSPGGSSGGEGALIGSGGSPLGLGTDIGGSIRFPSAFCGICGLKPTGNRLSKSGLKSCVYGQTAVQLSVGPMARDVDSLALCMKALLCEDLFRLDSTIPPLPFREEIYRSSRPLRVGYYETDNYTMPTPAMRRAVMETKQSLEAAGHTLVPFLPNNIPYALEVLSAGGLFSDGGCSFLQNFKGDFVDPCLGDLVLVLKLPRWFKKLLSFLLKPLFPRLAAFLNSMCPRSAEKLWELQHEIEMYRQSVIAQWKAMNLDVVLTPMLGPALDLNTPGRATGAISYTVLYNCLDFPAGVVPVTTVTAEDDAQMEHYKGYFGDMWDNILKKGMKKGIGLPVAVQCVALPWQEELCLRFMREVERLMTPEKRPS
Description: Inhibition of mouse brain FAAH incubated for 10 mins prior to rhodamine-tagged fluorophosphonate addition measured after 10 mins by SDS-PAGE. In outline: (§1)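 Mouse brain tissue was Dounce-homogenized in PBS pH 7.5, cleared at 1,400 g for 5 min, then split at 64,000 g for 45 min into soluble and membrane fractions. Proteome at 1 mg/mL in PBS was preincubated with inhibitor from DMSO stock for 10 min, then exposed to FP-rhodamine at 100 nM for 10 min at 25 °C. Gel bands were scanned and integrated relative to a DMSO control. IC50 came from dose-response curves, three trials per concentration.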

Test [4] concerns the target T4, Neutral cholesterol ester hydrolase 1 (Mus musculus, UniProt Q8BLF1).
T4 sequence (Q8BLF1 whole entry): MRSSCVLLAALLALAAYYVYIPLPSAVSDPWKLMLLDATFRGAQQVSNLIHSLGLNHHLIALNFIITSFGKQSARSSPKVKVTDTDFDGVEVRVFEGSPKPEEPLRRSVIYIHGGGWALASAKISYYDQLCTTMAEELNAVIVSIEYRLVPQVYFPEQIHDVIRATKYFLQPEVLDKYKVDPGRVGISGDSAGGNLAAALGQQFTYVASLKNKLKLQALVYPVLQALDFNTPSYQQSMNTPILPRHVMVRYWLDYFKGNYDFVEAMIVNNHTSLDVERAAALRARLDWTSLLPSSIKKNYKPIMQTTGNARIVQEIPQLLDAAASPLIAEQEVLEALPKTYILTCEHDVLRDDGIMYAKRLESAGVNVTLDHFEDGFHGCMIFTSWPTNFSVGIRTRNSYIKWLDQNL
Kind of test: Inhibition of mouse brain KIAA1363 incubated for 10 mins prior to rhodamine-tagged fluorophosphonate addition measured after 10 mins by SDS-PAGE. In outline:
as §1

In another test the target is T5, Monoglyceride lipase (Mus musculus, UniProt O35678).
T5 sequence (O35678 whole entry): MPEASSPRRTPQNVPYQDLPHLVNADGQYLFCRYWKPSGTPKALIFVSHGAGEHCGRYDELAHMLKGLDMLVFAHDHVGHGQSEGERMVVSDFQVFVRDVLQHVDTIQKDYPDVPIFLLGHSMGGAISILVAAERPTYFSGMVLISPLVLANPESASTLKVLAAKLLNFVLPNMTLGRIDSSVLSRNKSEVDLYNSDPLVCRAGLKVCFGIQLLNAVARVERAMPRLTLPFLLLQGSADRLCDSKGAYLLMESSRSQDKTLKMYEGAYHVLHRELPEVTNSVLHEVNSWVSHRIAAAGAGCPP
Kind of test: Inhibition of mouse brain MAGL incubated for 10 mins prior to rhodamine-tagged fluorophosphonate addition measured after 10 mins by SDS-PAGE. Summed up: as §1

The target of test [5] is T6, Monoacylglycerol lipase ABHD6 (Mus musculus, UniProt Q8R2Y0).
T6 sequence (Q8R2Y0 whole entry): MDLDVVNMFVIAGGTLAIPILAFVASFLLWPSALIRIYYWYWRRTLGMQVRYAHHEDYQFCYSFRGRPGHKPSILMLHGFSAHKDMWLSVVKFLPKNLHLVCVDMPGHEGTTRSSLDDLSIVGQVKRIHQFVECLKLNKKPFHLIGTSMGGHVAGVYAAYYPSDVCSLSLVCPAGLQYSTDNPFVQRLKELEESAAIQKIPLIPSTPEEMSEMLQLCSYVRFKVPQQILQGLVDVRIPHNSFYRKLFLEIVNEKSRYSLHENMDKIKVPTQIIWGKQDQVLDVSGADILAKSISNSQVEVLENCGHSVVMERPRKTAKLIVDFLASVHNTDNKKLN
Description: Inhibition of mouse brain ABHD6 incubated for 10 mins prior to rhodamine-tagged fluorophosphonate addition measured after 10 mins by SDS-PAGE. It is filed as tissue-based. Summed up: as §1

Test [6] is filed under the species Mus musculus. Description: Selectivity ratio of IC50 for mouse brain KIAA1363 to mouse brain FAAH.
Test [7] is filed under the species Mus musculus. Description: Selectivity ratio of IC50 for mouse brain MAGL to mouse brain FAAH.
The species entered for test [8] is Mus musculus. Kind of test: Selectivity ratio of IC50 for mouse brain ABHD6 to mouse brain FAAH.

A word on the Ki: it is the equilibrium dissociation constant of an inhibitor or competing ligand from its target. As for `O=C(c1ncco1)[C@@H]1COc2cc(OCc3ccccc3)ccc2C1`, the Ki in [1] came out at 16 nM.
Take `CCCCCCC(C)OC(=O)C(Br)C(C)=O` (configuration not stated): in test [2], the Ki amounted to 800 nM.
Usually IC50 stands for the concentration that inhibits the measured activity by half. High values mean a need for much substance, low ones inhibition by little substance. With `O=C(c1ncc(-c2ccccn2)o1)C1CCc2cc(Oc3ccccc3)ccc2O1` (single isomer, unassigned; enantiomer 2) [listing 1 of 2 here], the Ki in [1] is 120 nM. The IC50 is 50 nM in test [3], greater than 100000 nM in test [4], greater than 100000 nM against Monoglyceride lipase and greater than 100000 nM in test [5].
As for `COC(=O)c1cccc(-c2cnc(C(=O)[C@H]3COc4cc(Oc5ccccc5)ccc4C3)o2)n1`, the Ki in [1] came out at 41 nM.
Regarding `O=C(c1ncc(-c2ccccn2)o1)C1CCc2cc(Oc3ccccc3)ccc2O1` (single isomer, unassigned; enantiomer 2) [listing 2 of 2 here], the Ratio IC50 in the test filed under Mus musculus [6], in the test filed under Mus musculus [7] and in the test filed under Mus musculus [8] was greater than 200 throughout.
In the case of `O=C(c1ncco1)[C@H]1COc2cc(OCc3ccccc3)ccc2C1`, the Ki in test [1] worked out at 20 nM.
As for `O=C(c1ncco1)[C@@H]1COc2cc(-c3ccccc3)ccc2C1`, the Ki in [1] worked out at 32 nM.
Same read-out and setting: the same measure for `O=C(c1ncco1)C1COc2cc(Oc3ccccc3)ccc2C1` (racemic): 33 nM; for `O=C(c1ncc(-c2ccccn2)o1)[C@@H]1COc2cc(OCc3ccccc3)ccc2C1`: 17 nM; for `O=C(c1ncc(-c2ccccn2)o1)[C@H]1COc2cc(-c3ccccc3)ccc2C1`: 23 nM.
For `O=C(c1ncc(-c2ccccn2)o1)[C@H]1COc2cc(OCc3ccccc3)ccc2C1`, in [1], the inhibition constant (Ki) was found to be 18 nM.
Same read-out and setting: the same measure for `O=C(c1ncco1)C1CCc2cc(Oc3ccccc3)ccc2O1` (single isomer, unassigned; enantiomer 2): 31 nM; for `O=C(c1ncco1)[C@H]1COc2cc(-c3ccccc3)ccc2C1`: 20 nM; for `COC(=O)c1cccc(-c2cnc(C(=O)C3CCc4cc(Oc5ccccc5)ccc4O3)o2)n1` (single isomer, unassigned; enantiomer 2): 210 nM.
With `O=C(c1ncc(-c2ccccn2)o1)C1CCc2cc(Oc3ccccc3)ccc2O1` (single isomer, unassigned) [listing 1 of 2 here], the inhibitory constant (Ki) in [1] is 36 nM. The half-inhibitory concentration (IC50) in test [3] was 70 nM; in test [4] it was greater than 100000 nM; against Monoglyceride lipase it was greater than 100000 nM; in [5], greater than 100000 nM.
`O=C(c1ncc(-c2ccccn2)o1)[C@H]1COc2cc(Oc3ccccc3)ccc2C1`: the inhibition constant (Ki) in test [1] is 18 nM. For the same compound, the IC50 was 90 nM in test [3], greater than 100000 nM in [4], greater than 100000 nM against Monoglyceride lipase and greater than 100000 nM in [5]. Also, the Ratio IC50 in the test listed under Mus musculus [6], in the test listed under Mus musculus [7] and in the test listed under Mus musculus [8] was greater than 200 throughout.
As for `O=C(c1ncc(-c2ccccn2)o1)C1CCc2cc(Oc3ccccc3)ccc2O1` (single isomer, unassigned) [listing 2 of 2 here], the Ratio IC50 in the test listed under Mus musculus [6], in the test filed under Mus musculus [7] and in the test filed under Mus musculus [8] was greater than 200 each time.
`COC(=O)c1cccc(-c2cnc(C(=O)[C@@H]3COc4cc(Oc5ccccc5)ccc4C3)o2)n1`: the inhibitory constant (Ki) in [1] is 333 nM.
Same read-out and setting: with `O=C(c1ncc(I)o1)[C@H]1COc2cc(Oc3ccccc3)ccc2C1` the figure was 20 nM.
For `O=C(c1ncc(-c2ccccn2)o1)[C@@H]1COc2cc(-c3ccccc3)ccc2C1`, the inhibitory constant (Ki) in [1] was 11 nM.
On the same count and under the same terms, the same measure for `O=C(c1ncco1)C1CCc2cc(Oc3ccccc3)ccc2O1` (single isomer, unassigned; enantiomer 1): 17 nM; for `O=C(c1ncc(I)o1)[C@@H]1COc2cc(Oc3ccccc3)ccc2C1`: 31 nM; for `COC(=O)c1cccc(-c2cnc(C(=O)C3CCc4cc(Oc5ccccc5)ccc4O3)o2)n1` (single isomer, unassigned; enantiomer 1): 94 nM.
With `O=C(c1ncc(-c2ccccn2)o1)[C@H]1CCc2cc(Oc3ccccc3)ccc2C1`, the inhibition constant Ki in test [1] was found to be 4.4 nM.
On the same count and under the same terms, the same measure for `O=C(c1ncc(-c2ccccn2)o1)C1COc2cc(OCc3ccccc3)ccc2C1` (racemic): 17 nM.
In the case of `O=C(c1ncc(-c2ccccn2)o1)[C@@H]1COc2cc(Oc3ccccc3)ccc2C1`, the Ki in test [1] is 27 nM. Also, the IC50 is 460 nM in test [3], greater than 100000 nM in test [4], greater than 100000 nM against Monoglyceride lipase and greater than 100000 nM in test [5]. The Ratio IC50 in the test filed under Mus musculus [6], in the test filed under Mus musculus [7] and in the test listed under Mus musculus [8] was greater than 200 in each case.
